Only some compounds are listed: those with a hit (about 1.2% of all), similar ones and a draw of the others.
Fh CTSL1 inh – blocks F. hepatica cathepsin L1 in PFM18AAP counter-screen | recombinant F. hepatica cathepsin L1, Z-Leu-Arg-MCA fluorescence | inhibition, % at 5.96 µM | 300,000 compounds, 0.49% hits | AID 1906;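 active means inhibition above the mean of all tested compounds plus 3 SD, set per screening campaign, cut at about 17% in these data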;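 further: 0% = plate median of test compound wells and 100% = 1 µM Z-Phe-Ala-diazomethylketone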
TDP2 inh – blocks human TDP2 phosphodiesterase activity | O95551 | recombinant TDP2, T5PNP hydrolysis, p-nitrophenol absorbance 415 nm | inhibition, % at 12.8 µM | 370,000 compounds, 0.34% hits | AID 720702;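 active means inhibition above the mean of all tested compounds plus 3 SD, set per campaign, cut at about 25% in these data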;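 further: 0% = DMSO with enzyme and 100% = buffer with substrate but no TDP2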
Target sequence (O95551 whole entry, looked up): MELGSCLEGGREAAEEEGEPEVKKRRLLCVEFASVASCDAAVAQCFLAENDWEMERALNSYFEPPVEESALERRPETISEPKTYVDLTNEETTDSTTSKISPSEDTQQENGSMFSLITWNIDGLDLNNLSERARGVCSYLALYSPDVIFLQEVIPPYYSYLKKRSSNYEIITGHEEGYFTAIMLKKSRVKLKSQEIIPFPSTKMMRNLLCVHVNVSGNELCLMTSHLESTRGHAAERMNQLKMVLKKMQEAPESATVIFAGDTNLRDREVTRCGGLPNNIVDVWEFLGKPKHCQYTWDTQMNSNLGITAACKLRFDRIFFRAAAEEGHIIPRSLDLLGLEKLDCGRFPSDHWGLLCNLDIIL
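System: recombinant human TDP2 / Amount: 120 nM TDP2 per well / Also added: 5 mM T5PNP chromogenic substrate / Doses: 12.8 µM single point, 1% DMSO / Incubation: 2 h at 37 °C / Detection: p-Nitrophenol epi absorbance / Evaluation: % inhibition relative to enzyme-containing and enzyme-free wells / Repeats: singlicate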
NSD2 inh – blocks human histone methyltransferase NSD2; O96028; NSD2 peptide methylation, AlphaScreen, 120 min; inhibition, % at 12.5 µM; 310,000 compounds, 0.54% hits; AID 743445; in the data active means inhibition above about 50%
UBC9 SUMO inh – SUMOylation inhibition. AID 2006. HTRF SUMOylation assay, SAE1/SAE2 + UBC9, in vitro. 290,000 compounds, 0.36% hits. inhibition, % at 35 µM; in the data active means inhibition above about 50%, passing the limit was not always enough
Target sequence (P63279 whole entry, looked up): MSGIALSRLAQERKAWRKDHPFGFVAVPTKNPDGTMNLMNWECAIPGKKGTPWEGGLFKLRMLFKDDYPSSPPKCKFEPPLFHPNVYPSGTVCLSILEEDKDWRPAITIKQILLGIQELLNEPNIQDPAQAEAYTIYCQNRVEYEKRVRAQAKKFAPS
Alpha artifact – counter-screen for NSD2 inhibitors: AlphaScreen artifacts; shares compounds with NSD2 inh; AlphaScreen artifact counterscreen, preloaded methylated H4 peptide; AC35, µM (titrated, usually from 10 µM), for the others: at the top dose activity change, negative = signal loss; 1,500 compounds, 9.4% hits; AID 1053174; call rule not given here
* hit, by the source's call; ? = inconclusive; . = not tested or not shown.

SMILES | Fh CTSL1 inh | TDP2 inh | NSD2 inh | UBC9 SUMO inh | Alpha artifact
Cc1cccc(C)c1NC(=O)C(c1ccccc1)N1CCC(c2ccccc2)CC1 (configuration not stated) | . | -2 | . | . | .
O=C(CSc1nc2nn(-c3ccccc3)c(=O)c-2c2n1CCCCC2)c1ccc(O)c(O)c1 | . | . | 94* | . | 7.9µM*
CCOC(=O)c1sc(NC(=O)COc2ccc3c(c2)OCO3)nc1C | -2 | 5 | 114* | -8 | -2%
CN(C)CCCN1C(=O)c2cccc3c([N+](=O)[O-])ccc(c23)C1=O | 0 | 0 | 71* | 6 | -2%
CO[C@H]1/C=C/O[C@@]2(C)Oc3c(C)c(O)c4c(O)c(c(C=NN5CCN(C)CC5)c(O)c4c3C2=O)NC(=O)/C(C)=C\C=C\[C@H](C)[C@H](O)[C@@H](C)[C@@H](O)[C@@H](C)[C@H](OC(C)=O)[C@@H]1C | 0 | -5 | . | . | .
CC(=O)c1ccc(S(=O)(=O)Nc2cccc(-n3cnnn3)c2)cc1 | -4 | -6 | 115* | 10 | -13%
O=[N+]([O-])c1ccc(S(=O)(=O)Nc2ccc(-c3ccccc3)cc2)cc1 | . | -2 | 1 | . | .
C[C@@H]1ON(C)[C@H]2C[C@H]3c4[nH]c5cccc(-c6ccccc6F)c5c4CCN3C(=O)[C@@H]12 | . | 5 | . | . | .
CCOc1ccc(N2CC(C(=O)NCCc3c[nH]c4ccc(OC)cc34)CC2=O)cc1 (configuration not stated) | -4 | 3 | 88* | 0 | -3%
Cc1ccc(-n2cccc2/C=C2/C(=N)N3C(=NC2=O)SN=C3S(C)(=O)=O)cc1Cl | 3 | -22 | 127* | 46 | -9%
COc1ccccc1/C=N/Nc1nncc2ccccc12 | 3 | 12 | 0 | -5 | .
Cc1oc2cc(O)ccc2c(=O)c1Oc1ccc(F)cc1 | -9 | 12 | -2 | 34 | .
COCCN1CCN(C(=O)C2CCC(=O)N(CCc3cccc(F)c3)C2)CC1 (configuration not stated) | -1 | 6 | -2 | -5 | .
OC(CNc1nc(-c2cccnc2)nc2ccccc12)c1ccccc1 (configuration not stated) | -1 | -8 | 0 | -3 | .
Cc1ccc(CNC(=O)CNC(=O)c2ccc(Br)o2)cc1 | 0 | -14 | 1 | -12 | .
NC(=O)c1ccc(-n2nnnc2SCC(=O)c2ccc(O)c(O)c2)cc1 | -3 | 8 | 89* | 16 | -5%
O=C(Cc1ccc(NC(=O)C2CCCN(C(=O)C3CC3)C2)cc1)Nc1ccc(C(=O)N2CCOCC2)cc1 (configuration not stated) | . | 2 | . | . | .
CCCN1Cc2cccc(C(=O)NCc3ccc4c(c3)OCO4)c2C1=O | -5 | 4 | 0 | 22 | .
C/C(=N\NC(=O)c1nnn(-c2nonc2N)c1C)c1ccc(OCc2ccccc2)cc1 | 2 | -11 | 6 | . | .
Cc1cc(Cl)c2oc(C(=O)N(C)Cc3ccon3)c(C)c2c1 | -5 | -16 | -8 | -18 | .
CN1CCN(c2ccc(S(=O)(=O)N3CCOCC3)cc2NC(=O)COc2ccc(F)cc2Cl)CC1 | 4 | 0 | 185* | 12 | -1%
Cn1c2ccccc2c2cc(/C=N/NC(=O)c3cc(O)cc(O)c3)ccc21 | 0 | -6 | -1 | 12 | .
Cc1ccccc1N1CC(C(=O)Nc2ccc(S(=O)(=O)N3CCOCC3)cc2)CC1=O (configuration not stated) | -3 | 15 | 85* | -4 | -2%
COc1cccc(NC(=O)CN(C)C(=O)CSc2nc(C)cc(C)n2)c1 | . | 2 | -1 | . | .
Cc1nn2c3ccccc3n(CCN3CCCCC3)c2nc1=O | 3 | -11 | 110* | 24 | -5%
SMILES | Fh CTSL1 inh | TDP2 inh | NSD2 inh | UBC9 SUMO inh | Alpha artifact
C=CCN1C(=O)[C@@H](CC(=O)NCc2ccc(C)o2)[C@]2(C(=O)OCC)CCCCC/C=C/12 | . | -1 | . | . | .
Cc1ccc(NC(=O)Cn2nnc(C(=O)NCc3ccccc3)c2N)cc1C | -2 | 1 | 56* | -5 | -2%
C/C(=N\NC(=O)c1nnn(-c2nonc2N)c1C)c1ccc(-c2ccccc2)cc1 | -3 | 1 | 99* | -7 | -1%
COc1cc(/C=N/NC(=O)c2cccc(NC(=O)c3ccccc3)c2)ccc1O | 1 | -17 | . | -1 | .
Cc1nn(CC(=O)Nc2nnc(C(C)C)s2)c(=O)c2ccccc12 | 2 | -2 | 59* | 8 | -1%
CCCc1c(-c2cccc(Br)c2)ncn1CCc1ccccc1OC | . | 5 | . | . | .
CSc1ncccc1C(=O)OCC(=O)N1CC2(C)CC1CC(C)(C)C2 (configuration not stated) | . | 1 | 53* | . | -5%
COCc1[nH][nH]c(=O)c1C=NCC(=O)OC | -2 | 1 | 51* | 6 | -6%
O=C(CCn1c(=O)oc2ccc(Cl)cc21)N1CCN(Cc2ccccc2)CC1 | 0 | -20 | -1 | -2 | .
Cc1ccccc1-c1ocnc1C(=O)Nc1ccccc1NC(=O)c1ccccn1 | 3 | 2 | 74* | 3 | 1%
O=C(CC1SC(=Nc2ccc(O)cc2)NC1=O)Nc1ccccc1 (configuration not stated) | -2 | . | -1 | 24 | .
Cc1cc(NC(=O)COC(=O)c2cccc(S(=O)(=O)N3CCOCC3)c2)no1 | -13 | -24 | 108* | 3 | -2%
O=C(N/N=C/c1ccc(OCc2ccccc2)cc1)c1ccncc1 | 11 | 4 | -3 | 12 | .
Cc1cc(NS(=O)(=O)c2ccc(NC(=O)CSc3nnc(-c4ccncc4)n3Cc3ccco3)cc2)nc(C)n1 | . | -2 | 56* | . | -1%
CCC(C)NCCCOc1cc(Cl)ccc1Cl (configuration not stated) | -2 | 8 | 52* | 27 | -1%
COCCNCc1cc(C)n(-c2cc(S(=O)(=O)N3CCOCC3)ccc2N2CCCC2)c1C | . | 6 | 8 | . | .
CCOc1cccc(OCCCOc2ccccc2)c1 | 0 | -2 | -6 | -8 | .
ClN=C1C=CC=CC1=NCl | . | . | 108* | . | -3%
CC(Oc1cccc(Cl)c1)c1ccnc2nc(/N=C/N(C)C)nn12 (configuration not stated) | -2 | 4 | 3 | 1 | .
Cc1cccc(-n2c(Cn3nc(C)c([N+](=O)[O-])c3C)n[nH]c2=S)c1 | 0 | 2 | 125* | 14 | 2%
O=C1c2c(O)ccc(O)c2C(=O)c2c(NCCNCCO)ccc(NCCNCCO)c21 | 4 | 6 | 92* | . | 2µM*
CCOc1cc(NC2CS(=O)(=O)CC2O)c(OCC)cc1NC(=O)c1ccccc1 (configuration not stated) | -1 | 0 | 61* | 17 | -7%
COc1cccc(CNC(=O)[C@H]2CCCN2C(=O)[C@H]2CCCN2C(=O)c2ccccc2)c1 | . | 2 | . | . | .
COc1cc(N(C(C)=O)c2ccc(O)c(C(=O)O)c2)c2ncccc2c1 | . | -6 | 86* | . | -2%
COc1ccccc1C(CCN(Cc1cccs1)C(C)=O)c1ccco1 (configuration not stated) | 3 | 0 | -4 | 11 | .
O=C(O)c1ccc(CSc2n[nH]c(-c3ccco3)n2)cc1 | 1 | 10 | 108* | 47 | -5%
O=C(O)c1c2c(nc3ccccc13)/C(=C/c1ccc(O)cc1)CC2 | -3 | 15 | 83* | ? | -20%
O=C1C2CCCCN2C(=O)N1CCN1CCN(c2ccc([N+](=O)[O-])cc2)CC1 (configuration not stated) | 5 | -6 | 0 | 18 | .

Source: PubChem BioAssay (several laboratories)
